Measured values from ChEMBL document CHEMBL1131413, “Mutational evidence for a common kappa antagonist binding pocket in the wild-type kappa and mutant mu[K303E] opioid receptors” (J Med Chem, 1998).

How the values were obtained:
[1] = target: Kappa-type opioid receptor (Rattus norvegicus, UniProt P34975); assay: Effect on binding affinity of mutational exchange of Glu297 in the Opioid receptor kappa 1 in transiently expressed […] cells activity expressed as binding affinity.; format: cell-based
Chain of Kappa-type opioid receptor (Rattus norvegicus, UniProt P34975) (P34975 whole entry, looked up): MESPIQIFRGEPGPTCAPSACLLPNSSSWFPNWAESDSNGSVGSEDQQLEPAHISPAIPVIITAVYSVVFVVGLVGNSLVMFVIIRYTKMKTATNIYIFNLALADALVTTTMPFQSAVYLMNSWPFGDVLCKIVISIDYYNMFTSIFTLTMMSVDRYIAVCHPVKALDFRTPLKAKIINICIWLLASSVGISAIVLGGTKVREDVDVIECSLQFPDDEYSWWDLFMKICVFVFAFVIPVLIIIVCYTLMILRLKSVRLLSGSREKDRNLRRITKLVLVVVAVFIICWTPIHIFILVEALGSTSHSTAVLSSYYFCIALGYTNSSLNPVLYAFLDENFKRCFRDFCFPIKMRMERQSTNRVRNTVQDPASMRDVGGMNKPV

[2] = target: Kappa-type opioid receptor (Rattus norvegicus, UniProt P34975, E297K); assay: Mutant factor of the compound against kappa[E297K] with Opioid receptor kappa 1 for binding affinity.
Chain of Kappa-type opioid receptor (Rattus norvegicus, UniProt P34975, E297K) (P34975 whole entry E297K): as the sequence (P34975 whole entry, looked up) above, with E297K counted along it

[3] = target: Mu-type opioid receptor (Rattus norvegicus, UniProt P33535); assay: Effect on binding affinity of mutational exchange of Lys303 in the Opioid receptor mu 1 in transiently expressed […] cells activity expressed as binding affinity.; format: cell-based
Chain of Mu-type opioid receptor (P33535 whole entry, looked up): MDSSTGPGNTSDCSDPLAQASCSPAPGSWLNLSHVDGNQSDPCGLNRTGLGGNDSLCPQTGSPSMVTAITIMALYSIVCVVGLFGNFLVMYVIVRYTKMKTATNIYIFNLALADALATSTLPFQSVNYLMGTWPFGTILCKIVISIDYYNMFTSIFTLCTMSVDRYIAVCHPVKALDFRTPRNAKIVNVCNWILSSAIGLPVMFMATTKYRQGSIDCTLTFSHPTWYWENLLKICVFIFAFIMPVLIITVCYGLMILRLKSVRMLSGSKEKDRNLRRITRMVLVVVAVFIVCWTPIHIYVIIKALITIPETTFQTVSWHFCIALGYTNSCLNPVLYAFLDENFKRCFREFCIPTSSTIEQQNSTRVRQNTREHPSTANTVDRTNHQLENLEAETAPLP

[4] = target: Kappa-type opioid receptor (Rattus norvegicus) (UniProt P34975); assay: Effect on binding affinity of mutational exchange of Glu297 in the Opioid receptor kappa 1 in transiently expressed […] cells activity expressed as binding ratio with nor-BNI.
Chain of Kappa-type opioid receptor (Rattus norvegicus) (P34975 whole entry): as the sequence (P34975 whole entry, looked up) above

[5] = target: Opioid receptors; delta & kappa (Homo sapiens) (UniProt P41145+P41143); assay: Ratio of Ke value to kappa receptor to that of delta receptor; format: protein assay
Chain of Opioid receptors; delta & kappa (Homo sapiens) (P41143 whole entry, looked up): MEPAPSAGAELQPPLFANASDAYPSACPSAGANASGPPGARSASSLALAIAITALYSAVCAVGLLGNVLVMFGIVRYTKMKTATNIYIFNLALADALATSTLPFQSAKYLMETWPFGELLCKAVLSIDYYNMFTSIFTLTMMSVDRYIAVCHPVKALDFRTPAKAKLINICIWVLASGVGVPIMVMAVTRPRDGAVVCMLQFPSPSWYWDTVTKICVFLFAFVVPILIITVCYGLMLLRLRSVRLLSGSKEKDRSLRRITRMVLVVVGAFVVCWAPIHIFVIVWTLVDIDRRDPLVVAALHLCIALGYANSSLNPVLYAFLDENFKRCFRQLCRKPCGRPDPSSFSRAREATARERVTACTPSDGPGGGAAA
Chain of Opioid receptors; delta & kappa (Homo sapiens) (P41145 whole entry, looked up): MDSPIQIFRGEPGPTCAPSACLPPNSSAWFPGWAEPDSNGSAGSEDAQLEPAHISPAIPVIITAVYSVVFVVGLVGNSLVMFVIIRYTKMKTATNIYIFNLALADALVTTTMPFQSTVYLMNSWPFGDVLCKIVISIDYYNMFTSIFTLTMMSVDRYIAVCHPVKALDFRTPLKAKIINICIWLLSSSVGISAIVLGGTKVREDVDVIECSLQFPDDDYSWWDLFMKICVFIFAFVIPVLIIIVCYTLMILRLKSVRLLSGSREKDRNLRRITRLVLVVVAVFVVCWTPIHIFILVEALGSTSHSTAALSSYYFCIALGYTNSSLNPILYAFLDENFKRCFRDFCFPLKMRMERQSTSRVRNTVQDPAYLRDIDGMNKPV
Outline: (§1)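 Selectivity ratios were taken from Ke values measured in smooth muscle (100 nM antagonist, 15 min preincubation). Kappa Ke came from guinea-pig ileum with ethylketazocine, mu Ke from guinea-pig ileum with morphine, and delta Ke from mouse vas deferens with DADLE.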

[6] = target: Opioid receptors; mu & kappa (Homo sapiens) (UniProt P41145+P35372); assay: Ratio of Ke value to kappa receptor to that of mu receptor; format: protein assay; outline: as §1
Chain of Opioid receptors; mu & kappa (Homo sapiens) (P35372 whole entry, looked up): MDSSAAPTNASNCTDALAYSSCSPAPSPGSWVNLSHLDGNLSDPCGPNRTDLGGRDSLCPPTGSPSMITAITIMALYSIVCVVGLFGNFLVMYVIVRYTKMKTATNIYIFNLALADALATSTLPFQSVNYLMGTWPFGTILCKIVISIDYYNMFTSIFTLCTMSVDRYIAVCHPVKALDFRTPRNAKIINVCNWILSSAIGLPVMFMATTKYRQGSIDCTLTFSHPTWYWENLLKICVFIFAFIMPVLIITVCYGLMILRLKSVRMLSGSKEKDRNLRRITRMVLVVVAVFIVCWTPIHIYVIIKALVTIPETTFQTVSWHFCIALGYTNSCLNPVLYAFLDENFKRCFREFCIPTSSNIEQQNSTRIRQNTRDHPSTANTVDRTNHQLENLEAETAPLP
Chain of Opioid receptors; mu & kappa (Homo sapiens) (P41145 whole entry, looked up): as the sequence (P41145 whole entry, looked up) above

[7] = target: Kappa-type opioid receptor (Cavia porcellus) (UniProt P41144); assay: Opioid antagonist potencies against Opioid receptor kappa 1 from guinea pig ileum employing ethylketazocine (EKC) as agonist.; format: functional, tissue-based
Chain of Kappa-type opioid receptor (Cavia porcellus) (P41144 whole entry): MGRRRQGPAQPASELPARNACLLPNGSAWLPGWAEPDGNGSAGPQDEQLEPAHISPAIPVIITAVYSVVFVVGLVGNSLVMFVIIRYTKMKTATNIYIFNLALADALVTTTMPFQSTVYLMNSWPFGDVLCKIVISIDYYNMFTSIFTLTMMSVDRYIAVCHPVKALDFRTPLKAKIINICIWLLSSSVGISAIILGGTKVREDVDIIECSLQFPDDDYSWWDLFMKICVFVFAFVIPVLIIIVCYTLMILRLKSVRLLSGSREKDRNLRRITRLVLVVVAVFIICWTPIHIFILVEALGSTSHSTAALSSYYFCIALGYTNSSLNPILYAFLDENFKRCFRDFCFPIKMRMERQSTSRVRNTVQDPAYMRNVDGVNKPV
Outline: (§2)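 Electrically stimulated guinea-pig ileal longitudinal muscle. Antagonist at 100 nM was incubated 15 min before agonist (ethylketazocine for kappa, morphine for mu). Ke = [antagonist]/(IC50 ratio − 1), where the IC50 ratio is agonist IC50 with antagonist over agonist IC50 alone in the same preparation. Ke is the mean of at least three IC50 ratios.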

[8] = target: Delta-type opioid receptor (Mus musculus) (UniProt P32300); assay: Opioid antagonist potencies against Opioid receptor delta 1 from mouse vas-deferens preparation employing [D-Ala2,D-Leu5]enkephalin (DADLE) as agonist.; format: functional
Chain of Delta-type opioid receptor (Mus musculus) (P32300 whole entry): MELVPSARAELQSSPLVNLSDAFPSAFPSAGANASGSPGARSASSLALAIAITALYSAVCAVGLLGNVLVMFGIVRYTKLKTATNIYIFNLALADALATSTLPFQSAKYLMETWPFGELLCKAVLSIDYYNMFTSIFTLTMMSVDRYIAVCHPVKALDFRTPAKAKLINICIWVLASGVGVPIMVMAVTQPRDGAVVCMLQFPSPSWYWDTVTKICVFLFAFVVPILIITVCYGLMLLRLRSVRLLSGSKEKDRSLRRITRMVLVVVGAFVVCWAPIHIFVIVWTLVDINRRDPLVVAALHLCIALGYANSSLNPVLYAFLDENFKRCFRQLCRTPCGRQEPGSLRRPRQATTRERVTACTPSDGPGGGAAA
Outline: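 Electrically stimulated mouse vas deferens. Antagonist at 100 nM was incubated 15 min before the agonist DADLE. Ke = [antagonist]/(IC50 ratio − 1), using agonist IC50 with versus without antagonist in the same preparation. Ke is from an average of at least three IC50 ratios.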

[9] = target: Mu-type opioid receptor (Cavia porcellus) (UniProt P97266); assay: Opioid antagonist potencies against Opioid receptor mu 1 from guinea pig ileum employing morphine(M) as agonist.; format: functional, tissue-based; outline: as §2
Chain of Mu-type opioid receptor (Cavia porcellus) (P97266 whole entry): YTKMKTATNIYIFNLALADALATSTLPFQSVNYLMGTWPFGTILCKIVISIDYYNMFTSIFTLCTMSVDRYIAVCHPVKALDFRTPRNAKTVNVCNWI

Row | SMILES | Ki [1] | Ki [2] | Ki [3] | Fana [4] | Selectivity [5] | Selectivity [6] | Ke [7] | Ke [8] | Ke [9]
1 | N#CN=C(N)Nc1ccc2[nH]c3c(c2c1)C[C@@]1(O)C2Cc4ccc(O)c5c4[C@@]1(CCN2CC1CC1)[C@H]3O5 | 0.27 nM | 2.48 nM | 4.04 nM | – | – | – | – | – | –
2 | N=C(N)Nc1ccc2[nH]c3c(c2c1)C[C@@]1(O)[C@H]2Cc4ccc(O)c5c4[C@@]1(CCN2CC1CC1)[C@H]3O5 [GUANIDINONALTRINDOLE] | 0.09 nM | 12.9 nM | 9.23 nM | 0.75 | 799 | 208 | – | – | –
3 | N#CN/C(N)=N/c1ccc2[nH]c3c(c2c1)C[C@@]1(O)C2Cc4ccc(O)c5c4[C@@]1(CCN2CC1CC1)[C@H]3O5 | – | – | – | 2.25 | 3 | 5 | 3.13 nM | 9.08 nM | 16.1 nM
4 | Oc1ccc2c3c1O[C@H]1c4[nH]c5c(c4C[C@@]4(O)[C@@H](C2)N(CC2CC2)CC[C@]314)C[C@@]1(O)[C@H]2Cc3ccc(O)c4c3[C@@]1(CCN2CC1CC1)[C@H]5O4 | – | – | – | 1 | – | – | – | – | –
